Columns and labels:
[1] = Hydroxyl radical-scavenging assay; assay type: biochemical; settings: ED50 <20 μM considered active
How it was run: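 In vitro scavenging assay run on the solvent partitions of the methanolic root-bark extract (hexanes, CHCl3, EtOAc, n-BuOH) and on pure isolates, with a positive control. ED50 is the concentration that scavenges hydroxyl radicals by 50%.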

NF-κB p65 = NF-κB p65 (Homo sapiens, UniProt Q04206); assay: NF-κB p65 inhibition assay; assay type: cell-based
[2] = tested on: HT-29 human colon cancer cell line; assay: Cytotoxicity against HT-29 cell line; assay type: cell-based; settings: HT-29, read-out: cytotoxicity IC50 (concentration inhibiting HT-29 cell growth by 50%)
How it was run: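 Pure isolates were tested against HT-29 human colon cancer cells, with a positive control. IC50 is the concentration that inhibits HT-29 cell growth by 50%, and an IC50 below 10 μM is counted as active.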

NF-κB p65, sequence (Q04206 whole entry): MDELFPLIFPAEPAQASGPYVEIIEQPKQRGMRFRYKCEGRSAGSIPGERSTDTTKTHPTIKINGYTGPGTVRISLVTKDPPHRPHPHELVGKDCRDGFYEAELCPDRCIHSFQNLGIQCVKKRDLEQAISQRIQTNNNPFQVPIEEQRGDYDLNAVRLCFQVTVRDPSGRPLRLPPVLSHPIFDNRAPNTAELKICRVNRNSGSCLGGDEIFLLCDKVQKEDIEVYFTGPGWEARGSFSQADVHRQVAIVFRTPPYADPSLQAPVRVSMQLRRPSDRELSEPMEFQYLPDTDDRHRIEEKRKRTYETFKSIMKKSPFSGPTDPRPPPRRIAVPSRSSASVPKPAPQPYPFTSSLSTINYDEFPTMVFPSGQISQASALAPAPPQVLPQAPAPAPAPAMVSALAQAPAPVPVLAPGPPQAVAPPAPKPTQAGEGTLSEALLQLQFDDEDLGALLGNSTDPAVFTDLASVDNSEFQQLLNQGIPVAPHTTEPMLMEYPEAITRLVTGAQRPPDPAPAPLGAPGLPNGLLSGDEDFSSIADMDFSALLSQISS

| Compound | hydroxy radical-scavenging ED50 (concentration scavenging hydroxyl radical by 50%) [1] [nM] | other results |
| --- | --- | --- |
| C=CC(C)(C)c1cc(C(=O)c2c(-c3cc(-c4cc5cc(C(C)(C)C=C)c(O)cc5oc4=O)c(O)cc3O)oc3cc(O)ccc23)c(O)cc1O [compound 1, sphenostylisin A] | 710 | NF-κB inhibitory potency relative to compound 3 (NF-κB p65; times more potency than compound 3): 75 times; NF-κB p65 inhibitory potency relative to the positive control rocaglamide (NF-κB p65; times more potent than rocaglamide): > 10 times |
| C=CC(C)(C)c1cc(-c2oc3cc(O)ccc3c2Cc2cc(-c3cc4cc(C(C)(C)C=C)c(O)cc4oc3=O)c(O)cc2O)c(O)cc1O [compound 2, sphenostylisin B] | 730 |  |
| C=CC(C)(C)c1cc2c(cc1O)OC[C@H](c1cc(-c3oc4cc(O)ccc4c3C(=O)c3cc(C(C)(C)C=C)c(O)cc3O)c(O)cc1O)C2 [compound 3, sphenostylisin C] | 940 |  |
| C=CC(C)(C)c1cc2cc(-c3ccc(O)cc3O)c(=O)oc2cc1O [compound 4, 7-hydroxy-6-(2-methylbut-3-en-2-yl)-2′,4′-dihydroxy-3-phenylcoumarin] | 2600 | NF-κB p65 inhibitory activity retained relative to compound 1 (NF-κB p65; fraction of the activity of 1): one-tenth |
| CC1(C)c2cc3cc(-c4ccc(O)cc4O)c(=O)oc3cc2OC1CO (stereo not drawn) [compound 5, 6-(2,7-epoxy-3-methylbut-1-ol-3-yl)-2′,4′-dihydroxy-3-phenylcoumarin] | 18500 |  |
| C=CC(C)(O)Cc1cc2cc(-c3ccc(O)cc3O)c(=O)oc2cc1O (stereo not drawn) [compound 6, 7-hydroxy-6-(2-hydroxy-2-methylbut-3-en-1-yl)-2′,4′-dihydroxy-3-phenylcoumarin] | >20000 |  |
| C=CC(C)(CO)c1cc2cc(-c3ccc(O)cc3O)c(=O)oc2cc1O (stereo not drawn) [compound 7, 7-hydroxy-6-(1-hydroxy-2-methylbut-3-en-2-yl)-2′,4′-dihydroxy-3-phenylcoumarin] | >20000 |  |
| C=CC(C)(CO)c1cc2c(=O)c(-c3ccc(O)cc3O)coc2cc1O (stereo not drawn) [compound 8, 7-hydroxy-6-(1-hydroxy-2-methylbut-3-en-2-yl)-2′,4′-dihydroxyisoflavone] | 2200 | IC50 (NF-κB p65): 450 nM; IC50 [2]: > 10000 nM |
| CC1(C)c2cc(CC(=O)c3ccc(O)cc3O)c(O)cc2OC1CO (stereo not drawn) [compound 9, 2,4-dihydroxy-2′-dihydroxy-5′-(2,4′-epoxy-3-methylbut-1-ol-3-yl)deoxybenzoin] | 1000 |  |
| C=CC(C)(O)Cc1cc(CC(=O)c2ccc(O)cc2O)c(O)cc1O (stereo not drawn) [compound 10, 2,4-dihydroxy-2′,4′-dihydroxy-5′-(2-hydroxy-2-methylbut-3-en-1-yl)deoxybenzoin] | 600 | IC50 (NF-κB p65): > 20000 nM; IC50 [2]: > 10000 nM |
| C=CC(C)(CO)c1cc(CC(=O)c2ccc(O)cc2O)c(O)cc1O (stereo not drawn) [compound 11, 2,4-dihydroxy-2′,4′-dihydroxy-5′-(1-hydroxy-2-methylbut-3-en-2-yl)deoxybenzoin] | 630 | IC50 (NF-κB p65): > 20000 nM; IC50 [2]: > 10000 nM |
| O=c1c(O)c(-c2ccc(O)c(O)c2)oc2cc(O)cc(O)c12 [quercetin, reference compound] | 1200 |  |

Source: article PMC3827909 (The Journal of organic chemistry, 2013)
